Data set [1] concerns Mus musculus. The data set can be described thus: Protection against imiquimod-induced C57BL/6 mouse model of psoriasis assessed as reduction in IL-17A mRNA levels at 20 mg/kg, po BID for 7 days by RT-PCR analysis relative to control. Type of data set: functional. The arrangement: scale not given: the % may be the effect or the level left. To be noted: time 7 day.
Data set [2] in a line: AUC (0 to 24 hrs) in rat at 4 mg/kg, po. The format is ADME, organism-based. The arrangement: time < 24 hr, route oral, dose 4 mg/kg. The conditions noted are these: in vivo.
The target of a further data set is Cytochrome P450 2C9 (Homo sapiens, UniProt P11712). The data set can be described thus: Inhibition of CYP2C9 (unknown origin). Type of data set: ADME.
Data set [3] in a line: Half life in dog liver microsomes. Type of data set: ADME, Canis lupus familiaris, Microsome. The gist of the method:
(§1)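 Liver microsome half-life (min) measured in human, mouse, rat, dog and cyno liver microsomes.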
(Liver microsomes are a subcellular fraction often used to study metabolism.)

The target in another data set is T1, Cytochrome P450 2C8 (Homo sapiens, UniProt P10632).
T1 sequence (P10632 whole entry): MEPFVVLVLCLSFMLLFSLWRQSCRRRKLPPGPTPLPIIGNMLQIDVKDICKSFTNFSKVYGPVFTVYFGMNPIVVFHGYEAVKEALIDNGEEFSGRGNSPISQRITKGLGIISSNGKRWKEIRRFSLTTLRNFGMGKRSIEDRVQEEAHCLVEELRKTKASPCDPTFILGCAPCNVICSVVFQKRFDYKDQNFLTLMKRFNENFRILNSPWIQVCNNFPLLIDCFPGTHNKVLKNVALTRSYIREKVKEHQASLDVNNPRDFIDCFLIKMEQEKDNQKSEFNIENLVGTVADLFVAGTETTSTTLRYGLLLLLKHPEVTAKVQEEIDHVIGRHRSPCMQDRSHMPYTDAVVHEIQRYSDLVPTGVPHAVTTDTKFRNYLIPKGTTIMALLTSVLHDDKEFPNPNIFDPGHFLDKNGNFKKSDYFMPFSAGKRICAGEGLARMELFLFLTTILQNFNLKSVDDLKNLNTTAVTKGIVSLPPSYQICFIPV
The data set can be described thus: Inhibition of CYP2C8 (unknown origin). Type of data set: ADME.

Data set [4] concerns the target T2, Nuclear receptor ROR-gamma (Mus musculus, UniProt P51450).
T2 sequence (P51450 whole entry): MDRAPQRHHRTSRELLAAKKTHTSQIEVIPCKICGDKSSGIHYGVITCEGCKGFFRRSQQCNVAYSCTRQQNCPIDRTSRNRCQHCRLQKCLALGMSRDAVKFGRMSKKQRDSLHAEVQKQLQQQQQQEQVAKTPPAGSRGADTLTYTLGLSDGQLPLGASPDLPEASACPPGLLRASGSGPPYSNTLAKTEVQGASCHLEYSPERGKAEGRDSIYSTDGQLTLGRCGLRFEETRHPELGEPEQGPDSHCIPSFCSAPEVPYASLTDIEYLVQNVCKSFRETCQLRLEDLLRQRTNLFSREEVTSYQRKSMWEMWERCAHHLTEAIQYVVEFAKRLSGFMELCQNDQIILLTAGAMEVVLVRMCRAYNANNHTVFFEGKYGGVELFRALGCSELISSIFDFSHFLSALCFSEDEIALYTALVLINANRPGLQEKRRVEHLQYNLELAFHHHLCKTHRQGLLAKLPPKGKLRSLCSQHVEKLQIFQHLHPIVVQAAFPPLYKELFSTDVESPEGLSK
The data set can be described thus: Inverse agonist activity at RORgammat in mouse Th17 cells assessed as inhibition of CD3/CD28/IL-1/IL-23-induced IL-17A production measured after 24 hrs by AlphaLISA assay. The format is cell-based.

In data set [5] the test system is Mus musculus. Nature of the data set: Protection against recombinant human IL23-induced acanthosis C57BL/6 mouse model assessed as reduction in IL-17F mRNA levels at 6 mg/kg, po BID BID for 10 days by qRT-PCR analysis relative to control. To be noted: time 10 day. The format is functional. Set-up: scale not given: the % may be the effect or the level left. The gist of the method:
(§2)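 In the IL-23 ear-injection model in C57BL/6 mice with BID oral dosing, ear tissue was collected from all animals at study end on day 10. IL-17A and IL-17F mRNA expression was quantified by qPCR and compared with the placebo arm.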
(Quantitative PCR measures a nucleic acid by following its amplification.)

In data set [6] the test system is Mus musculus. The data set can be described thus: Protection against recombinant human IL23-induced acanthosis C57BL/6 mouse model assessed as reduction in IL-17A mRNA levels at 15 mg/kg, po BID BID for 10 days by qRT-PCR analysis relative to control. The format is functional. The arrangement: scale not given: the % may be the effect or the level left. To be noted: time 10 day. The gist of the method:
as §2

Data set [7] is described as follows: Metabolic stability in human liver microsomes assessed as parent compound remaining. The format is ADME, Microsome. In a few lines:
(§3)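 Test compound at 0.5 μM initial concentration incubated with human, mouse or rat liver microsomes (protein 1 mg/mL). Metabolic stability reported as percent of parent compound remaining after incubation.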

Data set [8] is described as follows: Metabolic stability in mouse liver microsomes assessed as parent compound remaining. Type of data set: ADME, Microsome. In a few lines:
as §3

The nature of data set [9]: Clearance in dog at 1 mg/kg, iv. To be noted: in vivo. The format is ADME, organism-based, Canis lupus familiaris. In a few lines:
(§4)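 Single-dose PK, IV and PO. Doses: mouse and rat 2 mg/kg IV / 4 mg/kg PO; dog and cyno 1 mg/kg IV, with 1 or 2 mg/kg PO.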

A short description of data set [10]: AUC (0 to 24 hrs) in mouse at 4 mg/kg, po. The format is ADME, organism-based. Set-up: time < 24 hr, route oral, dose 4 mg/kg. To be noted: in vivo.
Data set [11] addresses T3, Nuclear receptor ROR-alpha (Homo sapiens, UniProt P35398).
T3 sequence (P35398 whole entry): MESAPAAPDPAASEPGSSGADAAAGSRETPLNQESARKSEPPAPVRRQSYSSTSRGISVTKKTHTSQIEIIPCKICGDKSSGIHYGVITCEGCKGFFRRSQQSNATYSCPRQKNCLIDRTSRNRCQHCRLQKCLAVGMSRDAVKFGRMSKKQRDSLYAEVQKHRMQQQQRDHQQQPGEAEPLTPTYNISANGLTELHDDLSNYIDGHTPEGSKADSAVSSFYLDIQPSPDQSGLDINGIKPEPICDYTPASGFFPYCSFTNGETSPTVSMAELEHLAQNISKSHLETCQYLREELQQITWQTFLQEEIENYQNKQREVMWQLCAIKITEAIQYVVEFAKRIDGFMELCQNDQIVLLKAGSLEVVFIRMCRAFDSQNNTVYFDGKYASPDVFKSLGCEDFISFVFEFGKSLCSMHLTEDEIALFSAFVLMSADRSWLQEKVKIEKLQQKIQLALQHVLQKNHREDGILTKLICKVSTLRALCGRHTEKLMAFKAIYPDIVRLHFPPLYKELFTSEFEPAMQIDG
Nature of the data set: Inverse agonist activity at Gal4-fused RORalpha (unknown origin).

Data set [12] addresses Voltage-gated inwardly rectifying potassium channel KCNH2 (Homo sapiens, UniProt Q12809). Nature of the data set: Inhibition of human ERG by patch-clamp assay.
For another data set, the target named is Cytochrome P450 2C19 (Homo sapiens, UniProt P33261). The data set can be described thus: Inhibition of CYP2C19 (unknown origin). The format is ADME.
For data set [13], the system named is Mus musculus. Nature of the data set: Protection against imiquimod-induced C57BL/6 mouse model of psoriasis assessed as reduction in IL-17A mRNA levels at 10 mg/kg, po BID for 7 days by RT-PCR analysis relative to control. The format is functional. To be noted: time 7 day. The arrangement: scale not given: the % may be the effect or the level left.
The nature of data set [14]: Clearance in mouse at 2 mg/kg, iv. The format is ADME, organism-based. To be noted: in vivo. In a few lines: as §4
Data set [15] can be described thus: Cmax in mouse at 4 mg/kg, po. To be noted: in vivo. Type of data set: ADME, organism-based. Set-up: route oral, dose 4 mg/kg. In a few lines: as §4
Data set [16] can be described thus: Protein binding in human assessed as unbound fraction. The format is ADME.
A short description of data set [17]: Clearance in rat at 2 mg/kg, iv. Type of data set: ADME, organism-based. The conditions noted are these: in vivo. In a few lines: as §4
A short description of data set [18]: Oral bioavailability in mouse at 4 mg/kg. Type of data set: ADME, organism-based. To be noted: in vivo. The gist of the method:
as §4

The nature of data set [19]: Half life in rat liver microsomes. Type of data set: ADME, Microsome. In a few lines: as §1
Data set [20] in a line: Half life in human liver microsomes. The format is ADME, Microsome. The gist of the method:
as §1

Results on one molecule are retold here after ChEMBL document CHEMBL4819034, “Tricyclic-Carbocyclic RORγt Inverse Agonists-Discovery of BMS-986313” (J Med Chem, 2021).

The AUC(0-t) is exposure summed from dosing to a finite time, without extrapolation to infinity. In general, IC50 refers to the point on the concentration scale where inhibition reaches its midpoint. As usually defined, the half-life is the time needed for the level to fall by half in the phase considered. In general, EC50 refers to the concentration needed to bring the measured effect to its halfway point. For orientation: clearance means a measure of how efficiently the substance is removed, as volume per time. For orientation: Cmax means the maximum level reached in the sampled fluid or tissue. As usually defined, the fraction unbound is the share of the substance not bound to proteins or other matrix. The term bioavailability denotes the share of a dose that reaches the circulation, judged against a reference dose that is usually intravenous.

Voltage-gated inwardly rectifying potassium channel KCNH2, sequence (Q12809 whole entry): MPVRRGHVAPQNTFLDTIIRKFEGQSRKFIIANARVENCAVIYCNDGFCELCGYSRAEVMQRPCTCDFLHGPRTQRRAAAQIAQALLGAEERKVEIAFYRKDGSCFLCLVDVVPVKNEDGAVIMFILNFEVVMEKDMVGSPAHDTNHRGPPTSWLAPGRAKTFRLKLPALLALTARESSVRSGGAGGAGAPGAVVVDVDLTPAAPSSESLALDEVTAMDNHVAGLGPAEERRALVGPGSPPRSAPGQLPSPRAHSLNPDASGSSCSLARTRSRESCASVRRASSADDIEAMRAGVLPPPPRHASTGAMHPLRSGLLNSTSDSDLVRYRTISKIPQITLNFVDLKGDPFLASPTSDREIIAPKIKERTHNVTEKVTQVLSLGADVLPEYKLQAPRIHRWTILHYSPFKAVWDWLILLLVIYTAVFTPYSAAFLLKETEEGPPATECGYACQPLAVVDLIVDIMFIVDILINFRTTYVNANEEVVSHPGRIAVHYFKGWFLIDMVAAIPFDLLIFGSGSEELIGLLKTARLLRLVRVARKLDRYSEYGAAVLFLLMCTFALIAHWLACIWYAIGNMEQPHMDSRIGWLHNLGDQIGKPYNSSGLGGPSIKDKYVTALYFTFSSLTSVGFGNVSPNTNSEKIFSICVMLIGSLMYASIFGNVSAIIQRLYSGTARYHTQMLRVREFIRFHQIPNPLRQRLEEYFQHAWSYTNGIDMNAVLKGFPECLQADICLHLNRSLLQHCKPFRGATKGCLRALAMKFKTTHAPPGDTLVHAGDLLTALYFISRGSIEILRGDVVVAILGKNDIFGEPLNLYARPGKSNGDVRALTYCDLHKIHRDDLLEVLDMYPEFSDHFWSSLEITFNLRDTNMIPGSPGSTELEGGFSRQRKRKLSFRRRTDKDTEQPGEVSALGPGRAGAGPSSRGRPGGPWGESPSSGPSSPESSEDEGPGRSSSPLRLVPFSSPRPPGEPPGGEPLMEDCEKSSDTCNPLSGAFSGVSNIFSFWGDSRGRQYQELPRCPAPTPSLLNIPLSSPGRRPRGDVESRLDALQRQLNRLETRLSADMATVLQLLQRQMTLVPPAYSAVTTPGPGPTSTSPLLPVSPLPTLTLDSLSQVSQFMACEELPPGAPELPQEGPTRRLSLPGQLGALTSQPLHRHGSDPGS
Cytochrome P450 2C9, sequence (P11712 whole entry): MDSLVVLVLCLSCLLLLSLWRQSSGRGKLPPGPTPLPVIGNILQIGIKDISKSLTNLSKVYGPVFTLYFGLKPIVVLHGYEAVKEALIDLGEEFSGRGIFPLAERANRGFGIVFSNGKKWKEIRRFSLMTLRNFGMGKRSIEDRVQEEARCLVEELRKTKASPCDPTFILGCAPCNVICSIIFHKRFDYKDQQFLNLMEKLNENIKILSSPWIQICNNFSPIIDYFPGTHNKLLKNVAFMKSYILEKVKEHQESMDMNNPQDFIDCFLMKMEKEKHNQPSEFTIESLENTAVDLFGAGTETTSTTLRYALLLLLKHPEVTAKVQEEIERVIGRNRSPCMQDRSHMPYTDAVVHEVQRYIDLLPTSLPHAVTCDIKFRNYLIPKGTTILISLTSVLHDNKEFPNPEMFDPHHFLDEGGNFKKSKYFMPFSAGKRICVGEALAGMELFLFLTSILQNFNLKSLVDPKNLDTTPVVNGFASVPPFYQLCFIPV
Cytochrome P450 2C19, sequence (P33261 whole entry): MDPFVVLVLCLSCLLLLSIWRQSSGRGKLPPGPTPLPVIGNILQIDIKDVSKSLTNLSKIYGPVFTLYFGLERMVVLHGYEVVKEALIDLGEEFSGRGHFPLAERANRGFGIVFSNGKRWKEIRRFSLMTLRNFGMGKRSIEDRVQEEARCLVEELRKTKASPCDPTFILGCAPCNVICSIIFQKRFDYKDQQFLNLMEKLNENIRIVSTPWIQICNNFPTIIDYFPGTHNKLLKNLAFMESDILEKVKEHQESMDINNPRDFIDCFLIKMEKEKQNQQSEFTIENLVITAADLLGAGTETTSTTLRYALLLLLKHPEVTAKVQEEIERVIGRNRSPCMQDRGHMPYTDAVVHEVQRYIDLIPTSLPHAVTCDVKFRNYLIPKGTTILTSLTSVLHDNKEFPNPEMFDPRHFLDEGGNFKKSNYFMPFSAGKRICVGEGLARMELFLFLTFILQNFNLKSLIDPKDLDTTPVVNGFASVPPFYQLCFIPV

For `CC(C)(O)C(=O)N[C@@H]1CC[C@@]2(S(=O)(=O)c3ccc(F)cc3)c3ccc(C(F)(C(F)(F)F)C(F)(F)F)cc3CC[C@@H]12`, the Activity in the data set on Mus musculus [1] is listed as 91.5%; in the data set on Mus musculus [5] it was 87.3%; in the data set on Mus musculus [6], 71.6%; in the data set with Mus musculus [13] it was 76.7%. Further, the exposure AUC(0-t) at 24 h in data set [2] was determined as 17 µM·h; in data set [10] it was 33.2 µM·h. Moreover, the concentration for half-maximal inhibition (IC50) was 12 µM against Cytochrome P450 2C9, 12 µM against Cytochrome P450 2C8, 19 µM in data set [12] and 19 µM at Cytochrome P450 2C19. Besides, the half-life in [3], in data set [19] and in [20] was 2 h in each case. In addition, the half-maximal effective concentration (EC50) in data set [4] is 0.0027 µM; in data set [11], over 10 µM. Besides, the Stabilty in data set [7] came to 100%; in data set [8], 92%. Moreover, the clearance in data set [9] is 0.8 mL/min/kg; in [14] it was 3.7 mL/min/kg; in data set [17], 4.2 mL/min/kg. In [15], the highest level (Cmax) was 2200 nM. Also, the fraction unbound in [16] worked out at 0.005. This molecule yielded a bioavailability in data set [18] of 100%.
